Experiments:
[1] = tested on: Rattus norvegicus; assay: Duration of loss of the righting reflex induced by ethanol at a dose of 30 mg/Kg when given per oral; n=8; type: functional, Mus musculus
[2] = tested on: Mus musculus; assay: Percent of mice not entering into the dark compartment in 120 s in 24 hr retention test at 0 hr treatment at a dose of 10 mg/Kg when given peroral […] avoidance test; n=10
[3] = Binding affinity for rat alpha-3 beta2/3 gamma2 GABA-A/BzR receptor
In short: (§1)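 Recombinant rat αxβ2/3γ2 GABAA/benzodiazepine receptors expressed in HEK293 cells. Affinity measured by radioligand binding and reported as Ki. Values are means ± SEM from three independent experiments, each run in triplicate.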

[4] = tested on: Mus musculus; assay: Percent of mice not entering into the dark compartment in 120 s in 24 hr retention test at 0 hr treatment at a dose of 30 mg/Kg when given peroral […] avoidance test; n=10
[5] = Binding affinity for rat alpha2 beta2/3 gamma2 GABA-A/BzR receptor; in short: as §1
[6] = Binding affinity for rat alpha-1 beta2/3 gamma2 GABA A / BzR receptor; in short: as §1
[7] = Binding affinity for rat alpha-5 beta2/3 gamma2 GABA-A/BzR receptor; in short: as §1
[8] = tested on: Rattus norvegicus; assay: Duration of loss of the righting reflex induced by ethanol at a dose of 0.3 mg/Kg when given per oral; n=8; type: functional, Mus musculus
[9] = tested on: Rattus norvegicus; assay: Duration of loss of the righting reflex induced by ethanol at a dose of 1 mg/Kg when given per oral; n=12; type: functional, Mus musculus
[10] = tested on: Rattus norvegicus; assay: Duration of loss of the righting reflex induced by ethanol at a dose of 3 mg/Kg when given per oral; n=14; type: functional, Mus musculus

Structure (SMILES)	Time [1]	% [2]	Ki [3]	% [4]	Ki [5]	Ki [6]	Ki [7]	Time [8]	Time [9]	Time [10]
Cc1ccc(-c2nn3ccc(C)nc3c2CC(=O)N(C)C)cc1	104.9 min	40%	> 10 µM	50%	> 10 µM	0.031 µM	> 10 µM	–	–	–
CN1C(=O)CN=C(c2ccccc2)c2cc(Cl)ccc21 [DIAZEPAM]	–	–	–	–	0.02 µM	–	–	127.4 min	129.3 min	149.5 min
Cc1ccc(-c2nc3ccc(C)cn3c2CC(=O)N(C)C)cc1 [ZOLPIDEM]	–	50%	–	70%	–	–	> 10 µM	–	–	–

— ChEMBL document CHEMBL1141130, “A novel selective GABA(A) alpha1 receptor agonist displaying sedative and anxiolytic-like properties in rodents” (J Med Chem, 2005)
